Test [1] addresses T1, Neuronal acetylcholine receptor subunit alpha-7 (Rattus norvegicus, UniProt Q05941). The test can be described thus: Binding affinity to rat alpha7 nAChR.
The target of test [2] is Neuronal acetylcholine receptor; alpha4/beta2 (Rattus norvegicus, UniProt P09483+P12390). The test can be described thus: Binding affinity to rat alpha4beta2 nAChR.
The target of test [3] is T1, Neuronal acetylcholine receptor subunit alpha-7. Nature of the test: Agonist activity at rat alpha7 nAChR expressed in Xenopus laevis oocytes by two-electrode voltage clamp assay. The class given is functional, cell-based, Oocyte.
Test [4] shares this target. Nature of the test: Binding affinity to rat alpha7 nAChR expressed in Xenopus laevis oocytes. The format is cell-based, Oocyte.
The target in test [5] is Neuronal acetylcholine receptor subunit alpha-7 (Mus musculus, UniProt P49582).
Test [6] is filed under the species Homo sapiens. The test can be described thus: Ratio of EC50 for human nAChR alpha6/alpha3beta2beta3 V273S mutant to Ki for human alpha6/alpha3beta2beta3 nAChR.
Test [7] in a line: Agonist activity at human nAChR alpha6/alpha3beta2beta3 V273S mutant expressed in HEK293T cells by FLIPR. The format is functional, cell-based. To be noted: HEK-293T.
Test [8] in a line: Agonist activity at human nAChR alpha6/alpha3beta2beta3 V273S mutant expressed in HEK293T cells by FLIPR relative to 10 uM nicotine. The format is functional, HEK-293T.
For test [9], the target named is Nicotinic acetylcholine receptor alpha6/alpha3/beta2/beta3 (Rattus norvegicus, UniProt P04757+P12390+P12391+P43143). The test can be described thus: Agonist activity at alpha6/alpha3beta2beta3 nAChR in Sprague-Dawley rat striatal synaptosomes assessed as induction of dopamine release. The class given is functional, subcellular, Brain.
Test [10] has as its target Nicotinic acetylcholine receptor alpha6/alpha3/beta2/beta3 (Rattus norvegicus) (UniProt P04757+P12390+P12391+P43143). The test can be described thus: Agonist activity at alpha6/alpha3beta2beta3 nAChR in Sprague-Dawley rat striatal synaptosomes assessed as induction of dopamine release relative to 10 uM nicotine. The class given is functional, subcellular. To be noted: Brain.

The nature of test [11]: Agonist activity at rat alpha7 nAChR T6'S59 mutant expressed in rat GH4C1 cells by whole cell voltage clamp based electrophysiology method. The class given is functional. To be noted: GH4-C1. The procedure, abridged: (§1)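 Whole-cell voltage clamp at -60 mV, room temperature (22 ± 1 °C), one cell per agonist load, Dynaflow fast application. Agonist applied 1 s for α4β2 and 0.5 s for α7, with 30 s washout. Tris-based pipette solution, pH 7.3. Concentration-response data fitted to the Hill equation, with α4β2 fitted as the sum of two Hill equations. Max % relative to 1 mM ACh.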

A short description of test [12]: Agonist activity at rat alpha7 nAChR T6'S59 mutant expressed in rat GH4C1 cells by whole cell voltage clamp based electrophysiology method relative to 1 mM acetylcholine. The class given is functional, GH4-C1. The method, boiled down:
as §1

For test [13], the target named is T2, Neuronal acetylcholine receptor; alpha4/beta2 (Homo sapiens, UniProt P17787+P43681). Nature of the test: Agonist activity at human alpha4beta2 nAChR expressed in human SH-EP1 cells by whole cell voltage clamp based electrophysiology method. The class given is functional. The procedure, abridged:
as §1

Test [14] deals with T2, Neuronal acetylcholine receptor; alpha4/beta2. Nature of the test: Agonist activity at human alpha4beta2 nAChR expressed in human SH-EP1 cells by whole cell voltage clamp based electrophysiology method relative to 1 mM acetylcholine. The format is functional. The method, boiled down: as §1
Test [15] concerns the target T3, Neuronal acetylcholine receptor; alpha3/beta4 (Homo sapiens, UniProt P30926+P32297). Nature of the test: Agonist activity at human alpha3beta4 nAChR expressed in human SH-SY5Y cells assessed as increase in calcium flux by FLIPR. The format is functional, cell-based.
Test [16] has as its target T3, Neuronal acetylcholine receptor; alpha3/beta4. The test can be described thus: Agonist activity at human alpha3beta4 nAChR expressed in human SH-SY5Y cells assessed as increase in calcium flux by FLIPR relative to 10 uM nicotine. The class given is functional, cell-based.
Test [17] addresses T2, Neuronal acetylcholine receptor; alpha4/beta2. Nature of the test: Agonist activity at human alpha4beta2 nAChR low sensitivity form expressed in human SH-EP1 cells assessed as increase in calcium flux by FLIPR. The format is functional, cell-based.
The target is the same in test [18]. Nature of the test: Agonist activity at human alpha4beta2 nAChR low sensitivity form expressed in human SH-EP1 cells assessed as increase in calcium flux by FLIPR relative to 10 uM nicotine. The class given is functional, cell-based.
The target is the same in test [19]. The test can be described thus: Agonist activity at human alpha4beta2 nAChR high sensitivity form expressed in human SH-EP1 cells assessed as increase in calcium flux by FLIPR. The format is functional, cell-based.
For test [20] the target is unchanged. The test can be described thus: Agonist activity at human alpha4beta2 nAChR high sensitivity form expressed in human SH-EP1 cells assessed as increase in calcium flux by FLIPR relative to 10 uM nicotine. The format is functional, cell-based.
For test [21], the species on record is Homo sapiens. The test can be described thus: Selectivity index, ratio of Ki for human alpha3beta4 nAChR to Ki for human alpha4beta2 nAChR.
The target of test [22] is T3, Neuronal acetylcholine receptor; alpha3/beta4. Nature of the test: Displacement of [3H]epibatidine from human alpha3beta4 nAChR expressed in human SH-SY5Y cells. The class given is cell-based. The procedure, abridged: (§2)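 Binding to membranes from the cell lines: homogenised in PBS pH 7.4, spun at 40000g for 20 min at 4 °C, then incubated 2 h on ice in PBS with competitor (0.001 nM to 100 μM) and radioligand. Filters washed in ice-cold PBS and counted by scintillation. IC50 from nonlinear regression; Ki by Cheng-Prusoff. Minimum of three assays, ± SEM.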

Test [23] has as its target Neuronal acetylcholine receptor subunit alpha-7 (Homo sapiens, UniProt P36544). Nature of the test: Displacement of [3H]epibatidine from human alpha7 nAChR expressed in human HEK/RIC3 cells. The format is cell-based. The method, boiled down: as §2
The target of test [24] is T2, Neuronal acetylcholine receptor; alpha4/beta2. Nature of the test: Displacement of [3H]nicotine from human alpha4beta2 nAChR expressed in human SH-EP1 cells. The class given is cell-based. The procedure, abridged:
as §2

In test [25] the target is Neuronal acetylcholine receptor; alpha3/alpha6/beta2/beta3 (Homo sapiens, UniProt P17787+P32297+Q05901+Q15825). Nature of the test: Displacement of [3H]epibatidine from human alpha6/alpha3beta2beta3 nAChR expressed in HEK293T cells.

This note sets out measurements from ChEMBL document CHEMBL2176949 (J Med Chem, 2012).

Each structure is given as a SMILES string.

T2 sequence (P17787 whole entry): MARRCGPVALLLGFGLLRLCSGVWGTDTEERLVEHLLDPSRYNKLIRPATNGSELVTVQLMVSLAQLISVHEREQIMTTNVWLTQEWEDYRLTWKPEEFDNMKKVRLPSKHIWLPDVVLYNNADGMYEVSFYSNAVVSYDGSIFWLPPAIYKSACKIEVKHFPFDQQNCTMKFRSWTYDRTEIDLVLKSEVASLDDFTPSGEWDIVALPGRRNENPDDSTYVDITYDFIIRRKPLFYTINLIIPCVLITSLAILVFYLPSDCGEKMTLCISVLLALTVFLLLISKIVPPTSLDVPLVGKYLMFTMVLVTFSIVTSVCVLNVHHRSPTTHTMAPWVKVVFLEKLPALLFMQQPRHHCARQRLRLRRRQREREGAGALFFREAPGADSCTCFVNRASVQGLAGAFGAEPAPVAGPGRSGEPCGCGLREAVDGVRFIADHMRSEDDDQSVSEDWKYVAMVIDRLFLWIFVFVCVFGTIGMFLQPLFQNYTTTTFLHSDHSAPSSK
T2 sequence (P43681 whole entry): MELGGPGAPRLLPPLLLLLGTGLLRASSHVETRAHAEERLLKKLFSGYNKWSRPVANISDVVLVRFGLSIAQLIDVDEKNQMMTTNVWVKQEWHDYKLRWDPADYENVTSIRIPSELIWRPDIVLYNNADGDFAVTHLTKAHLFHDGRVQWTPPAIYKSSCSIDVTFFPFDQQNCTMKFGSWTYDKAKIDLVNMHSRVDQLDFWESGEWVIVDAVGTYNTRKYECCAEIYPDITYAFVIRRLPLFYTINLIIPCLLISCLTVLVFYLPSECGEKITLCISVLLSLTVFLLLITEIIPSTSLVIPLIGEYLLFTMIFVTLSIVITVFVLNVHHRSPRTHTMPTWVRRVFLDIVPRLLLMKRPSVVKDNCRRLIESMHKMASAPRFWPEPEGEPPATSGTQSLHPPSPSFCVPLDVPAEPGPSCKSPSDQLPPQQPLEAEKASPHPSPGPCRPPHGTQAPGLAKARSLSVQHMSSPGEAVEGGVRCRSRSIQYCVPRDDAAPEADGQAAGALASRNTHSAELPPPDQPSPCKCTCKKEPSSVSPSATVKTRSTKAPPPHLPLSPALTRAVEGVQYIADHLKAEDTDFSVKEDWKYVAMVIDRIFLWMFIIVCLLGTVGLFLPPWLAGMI
T1 sequence (Q05941 whole entry): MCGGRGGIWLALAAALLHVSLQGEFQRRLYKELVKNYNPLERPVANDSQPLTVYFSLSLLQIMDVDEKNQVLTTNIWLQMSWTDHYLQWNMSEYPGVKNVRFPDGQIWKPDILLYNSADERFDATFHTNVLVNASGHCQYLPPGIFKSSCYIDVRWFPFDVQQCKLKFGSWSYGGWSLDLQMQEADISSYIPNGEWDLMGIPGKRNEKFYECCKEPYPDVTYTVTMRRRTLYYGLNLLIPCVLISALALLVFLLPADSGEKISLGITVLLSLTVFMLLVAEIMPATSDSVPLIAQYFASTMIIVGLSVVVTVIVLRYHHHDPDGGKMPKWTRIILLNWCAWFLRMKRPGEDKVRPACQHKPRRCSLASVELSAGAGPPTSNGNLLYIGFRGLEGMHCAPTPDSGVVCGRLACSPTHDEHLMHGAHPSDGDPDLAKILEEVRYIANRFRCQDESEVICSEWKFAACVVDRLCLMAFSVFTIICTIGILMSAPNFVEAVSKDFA
T3 sequence (P30926 whole entry): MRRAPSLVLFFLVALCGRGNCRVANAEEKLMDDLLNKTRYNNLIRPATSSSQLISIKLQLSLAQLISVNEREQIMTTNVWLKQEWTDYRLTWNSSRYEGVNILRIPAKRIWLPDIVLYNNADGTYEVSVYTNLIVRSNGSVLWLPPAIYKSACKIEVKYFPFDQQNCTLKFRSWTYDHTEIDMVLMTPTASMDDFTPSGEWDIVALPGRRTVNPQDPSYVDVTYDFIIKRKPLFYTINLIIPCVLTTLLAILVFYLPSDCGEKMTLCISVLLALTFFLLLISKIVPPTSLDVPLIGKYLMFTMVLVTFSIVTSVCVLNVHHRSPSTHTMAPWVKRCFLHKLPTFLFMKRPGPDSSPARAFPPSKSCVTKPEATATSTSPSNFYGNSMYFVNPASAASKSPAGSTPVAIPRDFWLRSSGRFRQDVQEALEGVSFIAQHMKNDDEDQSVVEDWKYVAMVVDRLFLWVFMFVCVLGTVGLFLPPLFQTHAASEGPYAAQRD
T3 sequence (P32297 whole entry): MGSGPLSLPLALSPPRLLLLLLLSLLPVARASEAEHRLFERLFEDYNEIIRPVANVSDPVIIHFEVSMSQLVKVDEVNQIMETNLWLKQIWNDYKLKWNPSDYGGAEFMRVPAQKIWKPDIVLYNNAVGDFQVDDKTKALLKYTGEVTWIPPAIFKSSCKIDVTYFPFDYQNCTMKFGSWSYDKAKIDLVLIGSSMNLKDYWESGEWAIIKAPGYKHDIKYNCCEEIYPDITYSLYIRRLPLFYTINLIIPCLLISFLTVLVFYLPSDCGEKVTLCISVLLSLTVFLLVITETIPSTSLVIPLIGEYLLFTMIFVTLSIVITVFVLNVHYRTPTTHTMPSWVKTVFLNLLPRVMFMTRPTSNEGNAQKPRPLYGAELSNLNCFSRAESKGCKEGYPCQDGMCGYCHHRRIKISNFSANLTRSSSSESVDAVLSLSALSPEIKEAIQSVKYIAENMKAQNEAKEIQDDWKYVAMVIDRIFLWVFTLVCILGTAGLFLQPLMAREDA
Neuronal acetylcholine receptor subunit alpha-7 (Mus musculus, UniProt P49582), sequence (P49582 whole entry): as the sequence (Q05941 whole entry) above, with G4R, A424T counted along it
Neuronal acetylcholine receptor; alpha4/beta2 (Rattus norvegicus, UniProt P09483+P12390), sequence (P09483 whole entry): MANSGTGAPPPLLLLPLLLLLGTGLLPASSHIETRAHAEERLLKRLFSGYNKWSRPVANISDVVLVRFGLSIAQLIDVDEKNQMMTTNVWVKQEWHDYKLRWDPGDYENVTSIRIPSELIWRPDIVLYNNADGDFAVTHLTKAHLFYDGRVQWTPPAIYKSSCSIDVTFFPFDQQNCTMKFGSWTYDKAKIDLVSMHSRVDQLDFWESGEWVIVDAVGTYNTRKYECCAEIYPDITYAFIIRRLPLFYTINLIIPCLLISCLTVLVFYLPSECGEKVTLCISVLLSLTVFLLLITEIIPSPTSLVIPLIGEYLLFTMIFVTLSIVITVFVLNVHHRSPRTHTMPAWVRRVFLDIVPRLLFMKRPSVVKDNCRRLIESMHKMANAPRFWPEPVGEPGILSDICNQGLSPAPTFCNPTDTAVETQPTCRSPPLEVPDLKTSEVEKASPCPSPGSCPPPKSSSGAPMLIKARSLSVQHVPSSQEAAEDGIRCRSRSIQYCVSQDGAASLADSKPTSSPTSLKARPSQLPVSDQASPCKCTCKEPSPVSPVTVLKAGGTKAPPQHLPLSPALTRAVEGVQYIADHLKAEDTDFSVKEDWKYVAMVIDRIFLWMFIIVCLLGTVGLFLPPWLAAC
Neuronal acetylcholine receptor; alpha4/beta2 (Rattus norvegicus, UniProt P09483+P12390), sequence (P12390 whole entry): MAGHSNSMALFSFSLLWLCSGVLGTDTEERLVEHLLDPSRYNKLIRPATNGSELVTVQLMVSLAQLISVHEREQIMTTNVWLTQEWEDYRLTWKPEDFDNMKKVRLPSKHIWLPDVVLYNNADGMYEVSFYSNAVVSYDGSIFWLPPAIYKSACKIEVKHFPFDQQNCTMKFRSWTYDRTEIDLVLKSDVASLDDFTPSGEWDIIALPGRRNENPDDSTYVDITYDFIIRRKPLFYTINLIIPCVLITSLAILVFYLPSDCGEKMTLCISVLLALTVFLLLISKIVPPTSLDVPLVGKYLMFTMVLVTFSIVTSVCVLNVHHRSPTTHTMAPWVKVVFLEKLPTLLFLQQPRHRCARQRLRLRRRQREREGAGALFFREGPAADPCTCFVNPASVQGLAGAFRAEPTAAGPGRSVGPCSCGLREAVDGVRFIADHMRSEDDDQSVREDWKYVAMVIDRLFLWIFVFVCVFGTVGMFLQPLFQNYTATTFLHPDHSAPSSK
Neuronal acetylcholine receptor subunit alpha-7 (Homo sapiens, UniProt P36544), sequence (P36544 whole entry): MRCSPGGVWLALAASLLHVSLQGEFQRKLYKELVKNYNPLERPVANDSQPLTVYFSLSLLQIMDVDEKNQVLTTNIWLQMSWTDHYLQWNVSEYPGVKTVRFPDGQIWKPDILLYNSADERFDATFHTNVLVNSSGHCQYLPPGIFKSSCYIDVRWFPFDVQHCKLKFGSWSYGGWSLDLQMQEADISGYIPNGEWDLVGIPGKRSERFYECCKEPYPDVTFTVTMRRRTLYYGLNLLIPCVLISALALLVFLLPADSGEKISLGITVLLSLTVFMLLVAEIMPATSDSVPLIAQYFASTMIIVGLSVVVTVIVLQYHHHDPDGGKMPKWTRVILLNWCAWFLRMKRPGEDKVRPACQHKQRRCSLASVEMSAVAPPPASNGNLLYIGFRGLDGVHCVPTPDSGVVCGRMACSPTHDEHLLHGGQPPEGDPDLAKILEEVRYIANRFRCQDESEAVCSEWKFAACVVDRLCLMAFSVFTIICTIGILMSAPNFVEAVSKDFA

In the case of `O=c1cccc2n1C[C@@H]1CNC[C@H]2C1` [CYTISINICLINE], the values for the inhibition constant (Ki) in [1] and in test [2] were 8000 nM and 1 nM, respectively.

For the compound `c1cnc2cc3c(cc2n1)[C@@H]1CNC[C@H]3C1` [VARENICLINE], in [3], the midpoint of the response, the EC50, lay at 18000 nM. Moreover, affinity in test [4] was put at a Ki of 300 nM.

With `CN1CCC[C@H]1c1cccnc1` [NICOTINE], the inhibition constant (Ki) in test [5] amounted to 244 nM. This counts as sub-micromolar.

As to `C1=C(c2cccnc2)C[C@@H]2CNC[C@H]1C2`, the Ratio in the test listed under Homo sapiens [6] is 15. The concentration giving a half-maximal response (EC50) in test [7] stood at 15 nM; in test [9], 1.4 nM; in [11], 20 nM; in [13], 50 nM; in [15], 73 nM; in test [17], 35 nM. Moreover, the EC50 in [19] amounted to 2.3 nM. The “%max” value in [8] amounted to 82%; in [10] it was 49%; in [12], 28%; in [14] it was 32%; in test [16] it was 139%; in test [18], 131%. For the same compound, the %max in [20] was found to be 111%. Further, the Ratio Ki in the test listed under Homo sapiens [21] was 230. Further, the inhibition constant (Ki) in test [22] was 23 nM; in test [23] it was 1.3 nM; in [24], 0.1 nM; in test [25] it was 1 nM.
